Reference: ChEMBL document CHEMBL4706596, “Synthesis, biological evaluation, in silico modeling and crystallization of novel small monocationic molecules with potent antiproliferative activity by dual mechanism” (Eur J Med Chem, 2020)

Columns and labels:
HeLa [1] = test: Induction of cell cycle arrest in human HeLa cells assessed as accumulation at G0/G1 phase at 1 uM incubated for 24 hrs by PI staining based flowcytometry analysis (reference value: 57 %); format: functional
HeLa [2] = test: Antiproliferative activity against human HeLa cells assessed as inhibition of cell proliferation incubated for 72 hrs by MTT assay; format: functional
Outline: (§1)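 Cells seeded at 8 × 10³/well and held 18 h at 37 °C, 5% CO₂. Medium then replaced with compound at several concentrations for 72 h at 37 °C, followed by MTT viability read-out. GI50 is taken against cells given the maximum DMSO (0.25%), which is set as 100% viability. Dose-response curves come from at least three independent experiments run in triplicate and are reported as mean ± SE.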

HT-29 [3] = test: Antiproliferative activity against human HT-29 cells assessed as inhibition of cell proliferation incubated for 72 hrs by MTT assay; format: functional; outline: as §1
RS4-11 = test: Antiproliferative activity against human RS4-11 cells assessed as inhibition of cell proliferation incubated for 72 hrs by MTT assay; format: functional; outline: as §1
CCRF-CEM = test: Antiproliferative activity against human CCRF-CEM cells assessed as inhibition of cell proliferation incubated for 72 hrs by MTT assay; format: functional; outline: as §1
Choline kinase alpha [4] = biological target: T1, Choline kinase alpha (Homo sapiens, UniProt P35790); test: Binding affinity to human CKalpha1 assessed as dissociation constant by spectroflurometry
Outline: (§2)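 Purified human CK (cloned as reported earlier) at 1 µM was titrated with compound in 25 mM Tris, 150 mM NaCl, pH 7.5 at 25 °C. Compound ranges were 0.1–10 µM for CKα1 and 0.5–200 µM for CKβ. Tryptophan quenching was read with excitation at 280 nm, emission 300–400 nm and 5 nm slits. DMSO-matched controls were run, and Kd was fitted to a single-site model. Results are given as mean ± SD.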
Target sequence in this assay (P35790 whole entry): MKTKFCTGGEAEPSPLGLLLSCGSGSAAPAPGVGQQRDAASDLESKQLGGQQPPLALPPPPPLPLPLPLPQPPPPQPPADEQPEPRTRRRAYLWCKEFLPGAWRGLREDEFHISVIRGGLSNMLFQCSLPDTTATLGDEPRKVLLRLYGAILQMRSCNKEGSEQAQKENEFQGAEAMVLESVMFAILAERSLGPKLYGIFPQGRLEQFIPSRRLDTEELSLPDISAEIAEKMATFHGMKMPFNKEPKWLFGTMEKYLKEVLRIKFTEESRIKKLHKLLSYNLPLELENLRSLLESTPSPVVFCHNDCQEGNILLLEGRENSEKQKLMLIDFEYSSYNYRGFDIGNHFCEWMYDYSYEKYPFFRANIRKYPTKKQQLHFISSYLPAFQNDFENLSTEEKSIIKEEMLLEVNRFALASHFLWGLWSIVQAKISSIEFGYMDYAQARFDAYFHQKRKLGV

[5] = biological target: Choline/ethanolamine kinase (Homo sapiens, UniProt Q9Y259); test: Binding affinity to human CKbeta assessed as dissociation constant by spectroflurometry; outline: as §2
Homo sapiens = organism: Homo sapiens; test: Selectivity index, ratio of Kd for human CKbeta to Kd for human CKalpha1
Choline kinase alpha [6] = biological target: T1, Choline kinase alpha; test: (§3) Inhibition of human CKalpha1 assessed as reduction in 14C incorporation from [methyl-14C]choline to phosphatidylcholine at 10 uM using [methyl-14C]choline as substrate preincubated for 5 mins in presence of ATP and MgCl2 followed by substrate addition and measured after 10 mins by liquid scintillation counting method relative to control; settings: time 15.0 min
Outline: (§4)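 Purified human CKα1 (20 ng) in 100 mM Tris pH 8.5 with 10 mM MgCl₂ and 10 mM ATP, DMSO ≤0.1%, was preincubated 5 min at 37 °C. Reaction was started with 1 mM [methyl-¹⁴C]choline (4500 dpm/nmol), run 10 min at 37 °C and stopped in boiling water. Product was separated by silica TLC, scraped and scintillation-counted against DMSO controls. At least three experiments were run; IC50 was obtained from sigmoidal dose-response fits.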
Target sequence in this assay (P35790 whole entry, looked up): as the sequence (P35790 whole entry) above

Choline kinase alpha [7] = biological target: T1, Choline kinase alpha; test: as §3, with “at 30” for “at 10”; settings: time 15.0 min; outline: as §4
Target sequence in this assay (P35790 whole entry, looked up): as the sequence (P35790 whole entry) above

Choline kinase alpha [8] = biological target: T1, Choline kinase alpha; test: as §3, with “[…]” for “phosphatidylcholine at 10 uM”; outline: as §4
Target sequence in this assay (P35790 whole entry): as above

[9] = Inhibition of [methyl-14C]choline uptake in human HT-29 cells at 10 uM incubated for 10 mins followed by removal of medium containing compound and subsequent addition of [methyl-14C]choline measured after 5 mins relative to control; format: functional; settings: HT-29, 10 min
Outline: (§5)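 Cells at 200,000/well were incubated for 10 min at 37 °C in medium with or without CKα1 inhibitor. The medium was then removed and cells were exposed to [methyl-¹⁴C]choline (31 Ci/mol) for 5 min at 37 °C. Uptake was stopped by aspiration and two ice-cold PBS washes containing choline. Inhibition is expressed as % of untreated control.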

[10] = Inhibition of [methyl-14C]choline uptake in human HT-29 cells at 30 uM incubated for 10 mins followed by removal of medium containing compound and subsequent addition of [methyl-14C]choline measured after 5 mins relative to control; format: functional; settings: HT-29, 10 min; outline: as §5
[11] = Inhibition of [methyl-14C]choline uptake in human HepG2 cells at 10 uM incubated for 10 mins followed by removal of medium containing compound and subsequent addition of [methyl-14C]choline measured after 5 mins relative to control; format: functional; settings: HepG2, 10 min; outline: as §5
[12] = Inhibition of [methyl-14C]choline uptake in human HepG2 cells at 30 uM incubated for 10 mins followed by removal of medium containing compound and subsequent addition of [methyl-14C]choline measured after 5 mins relative to control; format: functional; settings: HepG2, 10 min; outline: as §5
HeLa [13] = test: Induction of cell cycle arrest in human HeLa cells assessed as accumulation at S phase at 1 uM incubated for 24 hrs by PI staining based flowcytometry analysis (reference value: 32.30 %); format: functional
HeLa [14] = test: Induction of cell cycle arrest in human HeLa cells assessed as accumulation at G2/M phase at 1 uM incubated for 24 hrs by PI staining based flowcytometry analysis (reference value: 10.7 %); format: functional
HeLa [15] = test: Induction of cell cycle arrest in human HeLa cells assessed as accumulation at G0/G1 phase at 2.5 uM incubated for 24 hrs by PI staining based flowcytometry analysis (reference value: 57 %); format: functional
HeLa [16] = test: Induction of cell cycle arrest in human HeLa cells assessed as accumulation at S phase at 2.5 uM incubated for 24 hrs by PI staining based flowcytometry analysis (reference value: 32.30 %); format: functional
HeLa [17] = test: Induction of cell cycle arrest in human HeLa cells assessed as accumulation at G2/M phase at 2.5 uM incubated for 24 hrs by PI staining based flowcytometry analysis (reference value: 10.70 %); format: functional
HT-29 [18] = test: Induction of cell cycle arrest in human HT-29 cells assessed as accumulation at G0/G1 phase at 1 uM incubated for 24 hrs by PI staining based flowcytometry analysis (reference value: 60.20 %); format: functional
HT-29 [19] = test: Induction of cell cycle arrest in human HT-29 cells assessed as accumulation at S phase at 1 uM incubated for 24 hrs by PI staining based flowcytometry analysis (reference value: 27.40 %); format: functional
HT-29 [20] = test: Induction of cell cycle arrest in human HT-29 cells assessed as accumulation at G2/M phase at 1 uM incubated for 24 hrs by PI staining based flowcytometry analysis (reference value: 12.40 %); format: functional
HT-29 [21] = test: Induction of cell cycle arrest in human HT-29 cells assessed as accumulation at G0/G1 phase at 2.5 uM incubated for 24 hrs by PI staining based flowcytometry analysis (reference value: 60.20 %); format: functional
HT-29 [22] = test: Induction of cell cycle arrest in human HT-29 cells assessed as accumulation at S phase at 2.5 uM incubated for 24 hrs by PI staining based flowcytometry analysis (reference value: 27.40 %); format: functional
HT-29 [23] = test: Induction of cell cycle arrest in human HT-29 cells assessed as accumulation at G2/M phase at 2.5 uM incubated for 24 hrs by PI staining based flowcytometry analysis (reference value: 12.40 %); format: functional
HT-29 [24] = test: Induction of apoptosis in human HT-29 cells measured for 48 hrs by annexin V-FITC and PI staining based flowcytometry analysis; format: functional, cell-based; settings: dose 2.5-5 µM
Outline: (§6)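 Treated cells were collected at different times, dual-stained with annexin V-FITC (phosphatidylserine exposure) and propidium iodide (DNA), and analysed by bi-parametric flow cytometry.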

HeLa [25] = test: Induction of apoptosis in human HeLa cells measured for 48 hrs by annexin V-FITC and PI staining based flowcytometry analysis; format: functional, cell-based; settings: dose 2.5-5 µM; outline: as §6
HT-29 [26] = test: Induction of mitochondrial membrane potential loss in human HT-29 cells measured for 48 hrs by JC1 staining based flow cytometry analysis; format: functional, cell-based; settings: dose 2.5-5 µM
Outline: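 Cells were treated with compound, then stained with the fluorescent dye JC-1. Loss of mitochondrial membrane potential was monitored by flow cytometry.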

HT-29 [27] = test: Induction of apoptosis in human HT-29 cells at 2.5 to 5 uM by annexin V-FITC and PI staining based flowcytometry analysis; format: functional, cell-based; settings: dose 2.5-5 µM, time 24-48 hrs, TDE = time-dependent effect; outline: as §6
HeLa [28] = test: Induction of apoptosis in human HeLa cells at 2.5 to 5 uM by annexin V-FITC and PI staining based flowcytometry analysis; format: functional, cell-based; settings: dose 2.5-5 µM, time 24-48 hrs, TDE = time-dependent effect; outline: as §6
HeLa [29] = test: Induction of mitochondrial membrane potential loss in human HeLa cells by JC1 staining based flow cytometry analysis; settings: dose 2.5-5 µM
HT-29 [30] = test: Induction of cell cycle arrest in human HT-29 cells assessed as increase accumulation of G0/G1 phase incubated for 24 hrs by PI staining based flowcytometry analysis; settings: dose 1-2.5 µM

Sequence of Choline/ethanolamine kinase (Q9Y259 whole entry): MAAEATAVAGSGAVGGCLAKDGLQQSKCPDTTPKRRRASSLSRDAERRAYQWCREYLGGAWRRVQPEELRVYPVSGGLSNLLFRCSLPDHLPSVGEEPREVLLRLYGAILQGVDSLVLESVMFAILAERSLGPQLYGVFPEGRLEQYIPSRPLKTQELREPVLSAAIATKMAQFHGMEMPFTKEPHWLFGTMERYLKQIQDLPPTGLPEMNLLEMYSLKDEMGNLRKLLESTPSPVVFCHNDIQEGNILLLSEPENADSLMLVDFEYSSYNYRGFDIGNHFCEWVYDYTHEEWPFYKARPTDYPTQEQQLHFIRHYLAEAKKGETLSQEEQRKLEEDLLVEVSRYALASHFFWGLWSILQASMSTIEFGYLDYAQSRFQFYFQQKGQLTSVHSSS

GI50 (HeLa [2]): 0.36 µM
GI50 (HT-29 [3]): 0.09 µM
GI50 (RS4-11): 0.06 µM
GI50 (CCRF-CEM): 0.15 µM
Kd (Choline kinase alpha [4]): 0.37 µM
Kd [5]: 63 µM
Ratio (Homo sapiens): 171
inhibition (Choline kinase alpha [6]): 74.4%
inhibition (Choline kinase alpha [7]): 94.4%
IC50 (Choline kinase alpha [8]): 6.74 µM
Compound: Clc1ccc2c(N3CCCCCC3)cc[n+](Cc3ccc(-c4ccccc4)cc3)c2c1.[Br-]
Activity (HeLa [1]): 67.47%
inhibition at 10 µM [9]: 86.9%
inhibition at 30 µM [10]: 96.7%
inhibition at 10 µM [11]: 88.2%
inhibition at 30 µM [12]: 95.5%
Activity (HeLa [13]): 25.23%
Activity (HeLa [14]): 7.31%
Activity (HeLa [15]): 66.27%
Activity (HeLa [16]): 27.31%
Activity (HeLa [17]): 4.5%
Activity (HT-29 [18]): 88%
Activity (HT-29 [19]): 5.1%
Activity (HT-29 [20]): 6.9%
Activity (HT-29 [21]): 86.3%
Activity (HT-29 [22]): 5.8%
Activity (HT-29 [23]): 7.9%
Activity (HT-29 [24]): Dose-dependent effect
Activity (HeLa [25]): Dose-dependent effect
Activity (HT-29 [26]): Dose-dependent effect
Activity (HT-29 [27]): Tde
Activity (HeLa [28]): Tde
Activity (HeLa [29]): Dose-dependent effect
Activity (HT-29 [30]): Dose-dependent effect
